# Results reported in PubChem BioAssay AID488820 (Broad Institute, 2010).
# Activity calls are given as the source filed them.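 Rule for the calls: active = compounds raising nuclear GFP-tagged hypoxia factor signal, with fitted half-maximal dose at or below the top valid dose; inconclusive = flat response of 30 to 70% activation, or poor curve fit; inactive = the rest, including opposite-direction effects.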
# Tested on: not listed separately
# Experiment: HIF1a nuclear accumulation inducers, dose response, imaging, U2OS HIF1a-GFP, high content, dry powder (AID 488820)
# Conditions: U2OS HIF1a-GFP, nuclear intensity imaging; at 38 µM (top of the series)
# Summary of the method: (§1)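 Material: U2OS cells with GFP-HIF1alpha | Input: 2,000 cells/well | Replicates: Duplicate | Doses: 8-point, 3-fold series | Buffer or medium: Culture medium lacking phenol red | Incubation: 24 h compound exposure at 37 °C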
row,SMILES,activation
1,O=C(c1cc(-c2ccccc2)on1)N1CCc2cccnc21,-2.04% (inactive)
2,CN1CCN(C(=O)c2cc(-c3ccccc3)on2)CC1,3.08% (inactive)
3,Cc1cccc(NC(=O)c2cc(-c3ccccc3)on2)n1,9.15% (inactive)
4,Cn1c(NC(=O)c2cc(-c3ccccc3)on2)nc2ccccc21,-0.56% (inactive)
5,O=C(Nc1ccc2ccccc2n1)c1cc(-c2ccccc2)on1,-3.83% (inactive)
6,O=C(NCCN1CCCCC1)c1cc(-c2ccccc2)on1,31.8% (inactive)
7,O=C(Nc1ncc(-c2ccccc2)o1)c1cc(-c2ccccc2)on1,7.7% (inactive)
8,O=C(Nc1nnc(-c2ccccc2)s1)c1cc(-c2ccccc2)on1,-0.482% (inactive)
9,CC(C)(C)CCNC(=O)c1cc(-c2ccccc2)on1,17.6% (inactive)
10,O=C(Nc1ncc2ccccc2n1)c1cc(-c2ccccc2)on1,1.57% (inactive)
11,O=C(c1cc(-c2ccccc2)on1)N1CCC(N2CCOCC2)CC1,14.1% (inactive)
12,O=C(c1cc(-c2ccccc2)on1)N1CCC(N2CCCC2)CC1,12.8% (inactive)
13,O=C(NCC1CCCCC1)c1cc(-c2ccccc2)on1,18.3% (inactive)
14,O=C(Nc1nc2ccccc2s1)c1cc(-c2ccccc2)on1,12.2% (inactive)
15,Cc1cccc(CNC(=O)c2cc(-c3ccccc3)on2)c1,11.8% (inactive)
16,O=C(NCc1ccccc1)c1cc(-c2ccccc2)on1,15.8% (inactive)
17,Cc1ccc(NC(=O)c2cc(-c3ccccc3)on2)cn1,25.1% (inactive)
18,O=C(Nc1cn2ccccc2n1)c1cc(-c2ccccc2)on1,1.49% (inactive)
19,Cn1c(-c2ccccc2)cnc1NC(=O)c1cc(-c2ccccc2)on1,-4.96% (inactive)
20,Cc1ccccc1CNC(=O)c1cc(-c2ccccc2)on1,23% (inactive)
21,O=C(NC1Cc2ccccc2C1)c1cc(-c2ccccc2)on1,6.89% (inactive)
22,O=C(c1cc(-c2ccccc2)on1)N1CCC(CO)CC1,-4.8% (inactive)
23,O=C(Nc1nc(-c2ccccc2)cs1)c1cc(-c2ccccc2)on1,4.03% (inactive)
24,O=C(NC1CCc2ccccc2C1)c1cc(-c2ccccc2)on1 (stereo not drawn),30.1% (inactive)
25,Cc1ccc(CNC(=O)c2cc(-c3ccccc3)on2)cc1,12.8% (inactive)
26,O=C(c1cc(-c2ccccc2)on1)N1CCN(c2ccncc2)CC1,31% (inactive)
27,CN(C)CCNC(=O)c1cc(-c2ccccc2)on1,6.65% (inactive)
28,O=C(Nc1cnc2ccccc2c1)c1cc(-c2ccccc2)on1,5.39% (inactive)

# Tested on: U2OS HIF1a-GFP, nuclear intensity imaging
# Experiment: as above
# Conditions: not given
# Summary of the method: as §1
row,SMILES,AC50
1,c1ccc(-c2nnc(-c3ccccn3)nc2NCC2CCCCC2)cc1,0.882 µM
2,CC(C)(C)CCNc1nc(-c2ccccn2)nnc1-c1ccccc1,3.27 µM
3,C=CCNc1nc(-c2ccccn2)nnc1-c1ccccc1,2.7 µM
4,c1ccc(-c2nnc(Nc3nc(-c4ccccn4)nnc3-c3ccccc3)s2)cc1,7.41 µM
5,Cn1c(-c2ccccc2)cnc1Nc1nc(-c2ccccn2)nnc1-c1ccccc1,4.31 µM
6,Cc1ccc(CNc2nc(-c3ccccn3)nnc2-c2ccccc2)cc1,1.1 µM
7,Cc1ccc(Nc2nc(-c3ccccn3)nnc2-c2ccccc2)cn1,7.08 µM
8,CN(C)c1nc(-c2ccccn2)nnc1-c1ccccc1,2.94 µM
9,O=C(NCC1CC1)c1cc(-c2ccccc2)on1,16.1 µM
10,Cc1ccccc1CNc1nc(-c2ccccn2)nnc1-c1ccccc1,2.73 µM
11,c1ccc(-c2nnc(-c3ccccn3)nc2N2CCC(N3CCOCC3)CC2)cc1,6.51 µM
12,c1ccc(-c2cnc(Nc3nc(-c4ccccn4)nnc3-c3ccccc3)s2)cc1,17.7 µM
13,c1ccc(-c2nnc(-c3ccccn3)nc2Nc2nc3ccccc3s2)cc1,5.32 µM
14,c1ccc(-c2nnc(-c3ccccn3)nc2NCC2CC2)cc1,3.37 µM
15,CCCCNC(=O)c1cc(-c2ccccc2)on1,6.16 µM
16,O=C(NCCCn1ccnc1)c1cc(-c2ccccc2)on1,8.03 µM
17,c1ccc(CNc2nc(-c3ccccn3)nnc2-c2ccccc2)cc1,3.08 µM
18,O=C(NCCCN1CCOCC1)c1cc(-c2ccccc2)on1,18.1 µM
19,CN1CCN(c2nc(-c3ccccn3)nnc2-c2ccccc2)CC1,5.11 µM
20,c1ccc(-c2nnc(-c3ccccn3)nc2Nc2cnc3ccccc3n2)cc1,5.59 µM
21,c1ccc(-c2nnc(-c3ccccn3)nc2N2CCN(c3ccncc3)CC2)cc1,2.68 µM
22,Cc1cccc(Nc2nc(-c3ccccn3)nnc2-c2ccccc2)n1,2.98 µM
23,O=C(NCCCCO)c1cc(-c2ccccc2)on1,2.1 µM
24,O=C(NCCN1CCOCC1)c1cc(-c2ccccc2)on1,6.66 µM
25,c1ccc(-c2nnc(-c3ccccn3)nc2NCCCN2CCOCC2)cc1,2.42 µM
26,OCCCNc1nc(-c2ccccn2)nnc1-c1ccccc1,5.73 µM
27,c1ccc(-c2csc(Nc3nc(-c4ccccn4)nnc3-c3ccccc3)n2)cc1,10.1 µM
28,c1ccc(-c2nnc(-c3ccccn3)nc2NCCN2CCOCC2)cc1,5.41 µM
29,O=C(NCCCO)c1cc(-c2ccccc2)on1,6.09 µM
30,Cc1cccc(CNc2nc(-c3ccccn3)nnc2-c2ccccc2)c1,0.621 µM
